In ChEMBL document CHEMBL4118033, “Total Synthesis, Configuration Assignment, and Cytotoxic Activity Evaluation of Protulactone A” (J Nat Prod, 2017):
Calls of active or inactive are those of the source.

Tests used:
Assay type in all cases: functional, cell-based
MOLT-4 = test: Antiproliferative activity against human MOLT4 cells at 10 uM incubated for 48 hrs by sulforhodamine B assay
In short: (§1)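 Run by the NCI Developmental Therapeutics Program (Division of Cancer Treatment and Diagnosis) as part of the NCI60 human tumour cell line panel screen. Each compound was tested at a single dose of 10 μM. Results are reported as one-dose mean graphs.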

RPMI-8226 = test: Antiproliferative activity against human RPMI8226 cells at 10 uM incubated for 48 hrs by sulforhodamine B assay; in short: as §1
SR = test: Antiproliferative activity against human SR cells at 10 uM incubated for 48 hrs by sulforhodamine B assay
In short: (§2)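 Run by the NCI Developmental Therapeutics Program (Division of Cancer Treatment and Diagnosis) as part of the NCI60 human tumour cell line panel. Each compound was tested in vitro at a single dose of 10 μM, and the data are reported as one-dose mean graphs across the panel.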

A549 = test: Antiproliferative activity against human A549/ATCC cells at 10 uM incubated for 48 hrs by sulforhodamine B assay; in short: as §1
EKVX = test: Antiproliferative activity against human EKVX cells at 10 uM incubated for 48 hrs by sulforhodamine B assay; in short: as §1
HOP-62 = test: Antiproliferative activity against human HOP62 cells at 10 uM incubated for 48 hrs by sulforhodamine B assay; in short: as §1
HOP-92 = test: Antiproliferative activity against human HOP92 cells at 10 uM incubated for 48 hrs by sulforhodamine B assay; in short: as §1
NCI-H226 = test: Antiproliferative activity against human NCI-H226 cells at 10 uM incubated for 48 hrs by sulforhodamine B assay; in short: as §1
NCI-H23 = test: Antiproliferative activity against human NCI-H23 cells at 10 uM incubated for 48 hrs by sulforhodamine B assay; in short: as §1
NCI-H460 = test: Antiproliferative activity against human NCI-H460 cells at 10 uM incubated for 48 hrs by sulforhodamine B assay; in short: as §1
NCI-H522 = test: Antiproliferative activity against human NCI-H522 cells at 10 uM incubated for 48 hrs by sulforhodamine B assay; in short: as §1
HCC 2998 = test: Antiproliferative activity against human HCC2998 cells at 10 uM incubated for 48 hrs by sulforhodamine B assay; in short: as §1
HCT-116 = test: Antiproliferative activity against human HCT116 cells at 10 uM incubated for 48 hrs by sulforhodamine B assay; in short: as §1
HCT-15 = test: Antiproliferative activity against human HCT15 cells at 10 uM incubated for 48 hrs by sulforhodamine B assay; in short: as §1
KM12 = test: Antiproliferative activity against human KM12 cells at 10 uM incubated for 48 hrs by sulforhodamine B assay; in short: as §1
SW-620 = test: Antiproliferative activity against human SW620 cells at 10 uM incubated for 48 hrs by sulforhodamine B assay; in short: as §2
SF-268 = test: Antiproliferative activity against human SF268 cells at 10 uM incubated for 48 hrs by sulforhodamine B assay; in short: as §1
SF-539 = test: Antiproliferative activity against human SF539 cells at 10 uM incubated for 48 hrs by sulforhodamine B assay; in short: as §1
SNB-19 = test: Antiproliferative activity against human SNB19 cells at 10 uM incubated for 48 hrs by sulforhodamine B assay; in short: as §1
SNB-75 = test: Antiproliferative activity against human SNB75 cells at 10 uM incubated for 48 hrs by sulforhodamine B assay; in short: as §2
U-251 = test: Antiproliferative activity against human U251 cells at 10 uM incubated for 48 hrs by sulforhodamine B assay; in short: as §2
LOX IMVI = test: Antiproliferative activity against human LOXIMVI cells at 10 uM incubated for 48 hrs by sulforhodamine B assay; in short: as §1
M14 = test: Antiproliferative activity against human M14 cells at 10 uM incubated for 48 hrs by sulforhodamine B assay; in short: as §1
SK-MEL-2 = test: Antiproliferative activity against human SK-MEL-2 cells at 10 uM incubated for 48 hrs by sulforhodamine B assay; in short: as §1
SK-MEL-28 = test: Antiproliferative activity against human SK-MEL-28 cells at 10 uM incubated for 48 hrs by sulforhodamine B assay; in short: as §1
UACC-257 = test: Antiproliferative activity against human UACC257 cells at 10 uM incubated for 48 hrs by sulforhodamine B assay; in short: as §2
UACC-62 = test: Antiproliferative activity against human UACC62 cells at 10 uM incubated for 48 hrs by sulforhodamine B assay; in short: as §2
IGROV-1 = test: Antiproliferative activity against human IGROV1 cells at 10 uM incubated for 48 hrs by sulforhodamine B assay; in short: as §1
OVCAR-3 = test: Antiproliferative activity against human OVCAR3 cells at 10 uM incubated for 48 hrs by sulforhodamine B assay; in short: as §1
OVCAR-4 = test: Antiproliferative activity against human OVCAR4 cells at 10 uM incubated for 48 hrs by sulforhodamine B assay; in short: as §1
OVCAR-5 = test: Antiproliferative activity against human OVCAR5 cells at 10 uM incubated for 48 hrs by sulforhodamine B assay; in short: as §1
OVCAR-8 = test: Antiproliferative activity against human OVCAR8 cells at 10 uM incubated for 48 hrs by sulforhodamine B assay; in short: as §1
SK-OV-3 = test: Antiproliferative activity against human SKOV3 cells at 10 uM incubated for 48 hrs by sulforhodamine B assay; in short: as §1
786-0 = test: Antiproliferative activity against human 786-0 cells at 10 uM incubated for 48 hrs by sulforhodamine B assay; in short: as §1
A498 = test: Antiproliferative activity against human A498 cells at 10 uM incubated for 48 hrs by sulforhodamine B assay; in short: as §1
ACHN = test: Antiproliferative activity against human ACHN cells at 10 uM incubated for 48 hrs by sulforhodamine B assay; in short: as §1
RXF 393 = test: Antiproliferative activity against human RXF393 cells at 10 uM incubated for 48 hrs by sulforhodamine B assay; in short: as §1
SN12C = test: Antiproliferative activity against human SN12C cells at 10 uM incubated for 48 hrs by sulforhodamine B assay; in short: as §1
TK-10 = test: Antiproliferative activity against human TK10 cells at 10 uM incubated for 48 hrs by sulforhodamine B assay; in short: as §2
UO-31 = test: Antiproliferative activity against human UO31 cells at 10 uM incubated for 48 hrs by sulforhodamine B assay; in short: as §2
PC-3 = test: Antiproliferative activity against human PC3 cells at 10 uM incubated for 48 hrs by sulforhodamine B assay; in short: as §1
DU-145 = test: Antiproliferative activity against human DU145 cells at 10 uM incubated for 48 hrs by sulforhodamine B assay; in short: as §1
MCF7 = test: Antiproliferative activity against human MCF7 cells at 10 uM incubated for 48 hrs by sulforhodamine B assay; in short: as §1
Hs-578T = test: Antiproliferative activity against human Hs 578T cells at 10 uM incubated for 48 hrs by sulforhodamine B assay; in short: as §1
T47D = test: Antiproliferative activity against human T47D cells at 10 uM incubated for 48 hrs by sulforhodamine B assay; in short: as §2
MDA-MB-468 = test: Antiproliferative activity against human MDA-MB-468 cells at 10 uM incubated for 48 hrs by sulforhodamine B assay; in short: as §1

Measured: Activity

O=C(/C=C/c1ccccc1)O[C@H](c1ccccc1)[C@@H]1O[C@@H]2CC(=O)O[C@@H]2[C@H]1O
active: all assays above
